Assay results published in paper PMC8161485 (ACS Central Science, 2021).
Where a chain is given by its changes, count along the chain named.

How the values were obtained:
P450BM3 variant V-F10 = molecular target: T1, P450BM3 variant V-F10 (Priestia megaterium, UniProt P14779, A181T/A185V/A198V/A291V/E253G/F206C/F82V/F88A/H237Q/L354V/P143S/R256S/S227R/T176I/V79F); experiment: Heme spin shift binding of MCL to P450 variant V-F10; design: species or system Bacillus megaterium
T1 sequence (P14779 1-1049 V79F/F82V/F88A/P143S/T176I/A181T/A185V/A198V/F206C/S227R/H237Q/E253G/R256S/A291V/L354V): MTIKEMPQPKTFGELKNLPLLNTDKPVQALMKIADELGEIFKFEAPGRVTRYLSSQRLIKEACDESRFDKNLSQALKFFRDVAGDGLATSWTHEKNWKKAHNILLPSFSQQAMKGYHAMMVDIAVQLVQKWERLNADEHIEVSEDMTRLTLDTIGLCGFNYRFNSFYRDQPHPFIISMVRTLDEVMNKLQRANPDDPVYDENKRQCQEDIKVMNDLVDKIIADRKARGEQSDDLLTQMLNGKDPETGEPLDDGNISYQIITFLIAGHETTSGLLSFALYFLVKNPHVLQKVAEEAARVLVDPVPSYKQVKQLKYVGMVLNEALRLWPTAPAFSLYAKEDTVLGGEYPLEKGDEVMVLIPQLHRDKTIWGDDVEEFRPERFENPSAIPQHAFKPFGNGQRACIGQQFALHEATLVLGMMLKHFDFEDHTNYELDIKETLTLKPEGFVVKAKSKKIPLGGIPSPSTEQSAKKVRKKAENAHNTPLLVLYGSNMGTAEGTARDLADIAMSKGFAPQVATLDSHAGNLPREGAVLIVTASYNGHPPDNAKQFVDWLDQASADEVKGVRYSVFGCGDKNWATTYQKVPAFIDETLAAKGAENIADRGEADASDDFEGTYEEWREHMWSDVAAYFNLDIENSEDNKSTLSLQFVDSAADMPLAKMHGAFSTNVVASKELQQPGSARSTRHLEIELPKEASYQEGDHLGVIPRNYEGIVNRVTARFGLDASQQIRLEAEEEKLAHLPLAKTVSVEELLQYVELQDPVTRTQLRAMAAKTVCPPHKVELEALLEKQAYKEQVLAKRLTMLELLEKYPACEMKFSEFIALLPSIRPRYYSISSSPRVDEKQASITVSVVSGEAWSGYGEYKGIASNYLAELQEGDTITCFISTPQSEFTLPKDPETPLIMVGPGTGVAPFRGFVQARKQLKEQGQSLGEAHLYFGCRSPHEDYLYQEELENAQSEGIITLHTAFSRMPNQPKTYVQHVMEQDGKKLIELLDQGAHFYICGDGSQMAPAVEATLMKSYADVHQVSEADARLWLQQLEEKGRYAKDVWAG
Method in brief: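 Purified P450 (3 μM) in 50 mM potassium phosphate, pH 8.0, titrated with test compound (5–2000 μM) from a 50 mM ethanol stock. A difference spectrum (350–500 nm) was taken at each step. Absorbance change at 390/420 nm (high/low spin) was plotted against concentration, with KD from a nonlinear 1:1 binding fit. At least triplicate, room temperature.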

M9-ENL1 cells = experiment: Cell viability of M9-ENL1 cells, Annexin V / 7-AAD flow cytometry; type: cell-based, human; details: 20 μM, 24 h
AML cells and LSCs = details: MCL vs PTL; cited from earlier work
[1] = molecular target: T2, P450BM3 variant V-H10(R47C,A87I) (Priestia megaterium, UniProt P14779, A181T/A185V/A198V/A291V/E253G/F206C/F88I/H237Q/L354V/P143S/R256S/R48C/S227R/T176I/V79N); experiment: Heme spin shift binding of MCL to P450 variant V-H10; design: species or system Bacillus megaterium
T2 sequence (P14779 1-1049 R48C/V79N/F88I/P143S/T176I/A181T/A185V/A198V/F206C/S227R/H237Q/E253G/R256S/A291V/L354V): T1 sequence (P14779 1-1049 V79F/F82V/F88A/P143S/T176I/A181T/A185V/A198V/F206C/S227R/H237Q/E253G/R256S/A291V/L354V) with R48C, F79N, V82F, A88I
Method in brief: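 Purified P450 (3 μM) in 50 mM or 1 M potassium phosphate, pH 8.0, titrated with test compound (5–2000 μM) from a 50 mM ethanol stock. Difference spectra (350–500 nm) were recorded at each step. Absorbance change at 390/420 nm (high/low spin) was fitted to a 1:1 binding model for KD. At least triplicate, room temperature.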

[2] = system: AML02 primary AML specimen; experiment: Cell viability of primary AML specimen AML02; type: cell-based; details: Homo sapiens, read-out: AML02 LC50
Method in brief: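 Primary AML samples came from consenting donors. Live mononuclear cells were isolated on a Ficoll-Paque density gradient and cryopreserved, with 40–70% viability after thawing. Cells were kept at 37 °C, humidified, 5% CO2.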

heme oxygenase 1 (HO-1) = experiment: Induction of heme oxygenase 1 in primary AML specimens; type: cell-based, human; details: compared to vehicle-only control

In the case of `C=C1C(=O)O[C@H]2[C@H]1CCC(C)=C1CC[C@@](C)(O)[C@@H]12` [MCL, micheliolide], the Kd (P450BM3 variant V-F10) is given as 88 ± 18 µM, the “reduction in cell viability” value (M9-ENL1 cells) is given as 50% and the “LC50 in vitro relative to PTL (fold higher)” value (AML cells and LSCs) is given as roughly 3 fold. The Kd ([1]; 50 mM KPi pH 8.0, room temperature) was 365 ± 53 µM, the Kd ([1]; 1 M KPi buffer (pH 8.0)) was 128 µM and the CC50 [2] was 20.3 µM. For the same molecule, the “induction of heme oxygenase 1 (HO-1)” value (heme oxygenase 1 (HO-1)) was “Dose-dependent induction”.
